Laboratory results as given in PMC3794531 (Biomolecules & Therapeutics, 2012).

Tests used:
[1] = Proportion of total lactone form in PBS, MCF7 cell lysates and rat plasma; assay type: in vitro ADME; conditions: 37℃
Method in brief: (§1)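 Test compound (5 μM) was incubated at 37℃ in PBS, rat plasma, or MCF7 lysate. Lysate was prepared by adding PMSF, sonicating 10 sec, and centrifuging at 4℃ and 13,200 rpm for 15 min. Samples taken over time up to 120 min were quenched in ice-cold acetonitrile and centrifuged. Supernatant was diluted in 10 mM K2HPO4 pH 7.4 and run on C18 HPLC (K2HPO4:acetonitrile 62:38, 1 ml/min) with fluorescence detection (ex 380/em 540 nm). Data are mean ± SD.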

[2] = test system: CT26; experiment: MTT cytotoxicity test in CT26 cells; assay type: cell-based
Method in brief: (§2)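 Cells were grown in DMEM with 10% FBS, 100 unit/ml penicillin and 0.1 mg/ml streptomycin at 37℃ and 5% CO2, and split near 80% confluency. They were seeded at 1×10^5 cells/well and cultured 24 h to ~80% confluency, then exposed to test compound for 72 h. MTT (0.5 mg/ml in serum-free medium) was added for 2 h, and absorbance was read at 540 nm. Data are mean ± SD.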

[3] = test system: HT29; experiment: MTT cytotoxicity test in HT29 cells; assay type: cell-based; conditions: Homo sapiens, HT-29, 72 h
Method in brief: as §2

[4] = test system: MCF7 cells; experiment: MTT cytotoxicity test in MCF7 cells; assay type: cell-based; conditions: Homo sapiens, MCF7, 72 h
Method in brief: as §2

[5] = sodium phosphate (pH 7), 120 min; ref Tallman et al., 2005; cited from earlier work
[6] = ref Kawato et al., 1991; cited from earlier work
[7] = Stability test in PBS, MCF7 cell lysates and rat plasma; assay type: in vitro ADME; conditions: 5 μM, 37℃
Method in brief: as §1

[8] = test system: colon cancer-induced mice; experiment: In vivo survival test in colon cancer-induced mice; conditions: intravenous, n=4
Method in brief: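 Mice were anesthetized and the cecum exteriorized by laparotomy. CT26 cells (1×10^6 in 50 μl) were injected into the cecal wall, then the gut was returned and the incision closed (surgical orthotopic implantation). Test compounds were given intravenously, and survival was followed over the experimental period.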

SMILES	proportion of the lactone form at 120 min ([1]; MCF7 lysates)	proportion of the lactone form at 120 min ([1]; PBS)	proportion of the lactone form at 120 min ([1]; all 3 conditions (PBS, MCF7 lysates, plasma))	initial proportion of the lactone form ([1]; early time points, all 3 conditions (PBS, MCF7 lysates, plasma), 5 μM)	proportion of the lactone form at 120 min ([1]; rat plasma)	potency compared with irinotecan ([2]; MTT assay, CT26 and HT29 (Fig. 2))	EC50 ([2]; Mus musculus, CT26, 72 h) [nM]	EC50 [3] [nM]	EC50 [4] [nM]	percentage of SN-38 lactone remaining [5]	potency relative to irinotecan in terms of in vitro cytotoxicity [6] [fold]	stability in MCF7 lysates ([7]; MCF7 lysates, up to 120 min)	compound remaining after 120 min ([7]; PBS) [%]	compound remaining after 120 min ([7]; rat plasma)	survived longer than the irinotecan-administered group [8]	survival time [8] [days]
CCc1c2c(nc3ccc(O)cc13)-c1cc3c(c(=O)n1C2)COC(=O)[C@]3(O)CC [SN-38, 7-ethyl-10-hydroxy-camptothecin]	around 40%	around 40%	30-40%	80-90%	~ 30%	much more potent than the parent compound irinotecan	17300	1320	248	around 40%	100	rather unstable	~80	about 60%	at least 2 weeks	
CCc1c2c(nc3ccc(OC(=O)N4CCC(N5CCCCC5)CC4)cc13)-c1cc3c(c(=O)n1C2)COC(=O)[C@]3(O)CC [irinotecan]																< 28
